# Source: ChEMBL document CHEMBL2390954, “Discovery of a synthetic Aminopeptidase N inhibitor LB-4b as a potential anticancer agent” (Bioorg Med Chem Lett, 2013)
# The source made the active and inactive calls. The calls are words filed in the database; no cut-off is given here.
# Columns and labels:
# [1] = Cytotoxicity against human ES2 cells after 24 hrs by MTT assay; format: functional; details: ES-2, 24 h
# [2] = biological target: T1, Aminopeptidase N (Homo sapiens, UniProt P15144); experiment: Inhibition of APN in human ES-2 cells using L-Leu-p-nitroanilide as substrate incubated for 5 mins prior to substrate addition measured after 1 hr by UV-Vis spectrophotometry; format: cell-based
# T1 sequence (P15144 whole entry): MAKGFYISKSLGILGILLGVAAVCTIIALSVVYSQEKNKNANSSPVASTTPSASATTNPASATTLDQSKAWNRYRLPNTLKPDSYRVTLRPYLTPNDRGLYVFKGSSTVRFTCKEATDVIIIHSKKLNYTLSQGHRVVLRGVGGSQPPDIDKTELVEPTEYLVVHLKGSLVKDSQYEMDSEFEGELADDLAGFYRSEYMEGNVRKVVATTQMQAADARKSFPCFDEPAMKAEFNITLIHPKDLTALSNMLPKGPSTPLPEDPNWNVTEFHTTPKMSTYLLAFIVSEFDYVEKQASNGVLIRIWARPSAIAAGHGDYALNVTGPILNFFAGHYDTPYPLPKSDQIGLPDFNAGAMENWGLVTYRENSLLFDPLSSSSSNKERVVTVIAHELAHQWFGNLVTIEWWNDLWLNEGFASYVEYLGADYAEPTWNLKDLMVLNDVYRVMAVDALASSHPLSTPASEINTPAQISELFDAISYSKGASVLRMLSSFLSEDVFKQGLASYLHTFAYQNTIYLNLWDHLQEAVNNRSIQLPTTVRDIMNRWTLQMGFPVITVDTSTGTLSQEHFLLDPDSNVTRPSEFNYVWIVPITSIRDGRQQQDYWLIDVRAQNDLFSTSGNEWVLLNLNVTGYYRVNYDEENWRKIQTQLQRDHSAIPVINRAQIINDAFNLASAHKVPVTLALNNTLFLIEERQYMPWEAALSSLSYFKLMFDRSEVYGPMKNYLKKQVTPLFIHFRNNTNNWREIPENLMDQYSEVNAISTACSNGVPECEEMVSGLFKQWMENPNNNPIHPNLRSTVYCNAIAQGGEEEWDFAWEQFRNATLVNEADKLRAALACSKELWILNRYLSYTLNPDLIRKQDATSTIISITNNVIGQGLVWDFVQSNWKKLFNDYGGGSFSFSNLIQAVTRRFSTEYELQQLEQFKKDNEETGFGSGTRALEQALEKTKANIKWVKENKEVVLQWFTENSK
# [3] = test system: ES2; experiment: Antimigratory activity against human ES2 cells in transwell chamber at 100 ug/ml after 3 hrs by Crystal violet staining-based microscopy; format: functional, cell-based
# Method in brief: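 ES-2 cells placed in Transwell chambers with 8 µm micropore membranes, no Matrigel coating; cells crossing the membrane counted as migration rate relative to control; mean with SD from three independent experiments.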
# [4] = test system: ES2; experiment: Antiinvasive activity against human ES2 cells in matrigel-coated transwell chamber after 8 hrs by Crystal violet staining-based microscopy; format: functional, cell-based
# Method in brief: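 Invasion assessed in Matrigel-coated Transwell chambers; ES-2 cells allowed to invade the Matrigel and reach the other side of the membrane over 8 h; graded doses tested.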
# [5] = test system: HUVEC; experiment: Antiangiogenic activity in HUVEC assessed as inhibition of tube formation at 100 ug/ml after 8 hrs by microscopic analysis; format: functional, cell-based; details: Homo sapiens
# Method in brief: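 HUVECs plated on Matrigel to form capillary tube-like structures; tubular structure formation scored as inhibition rate versus untreated control; mean with SD from three independent experiments.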
# [6] = test system: Aorta; experiment: Antiangiogenic activity against Sprague-Dawley rat aortic rings assessed as inhibition of new microvessel growth at 100 ug/ml after 6 days; format: functional, tissue-based
# Method in brief: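 Rat aortic rings embedded on Matrigel; microvessel outgrowth from the ring scored and expressed as inhibition rate versus control; mean with SD from three independent experiments.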
# [7] = biological target: 72 kDa type IV collagenase (Homo sapiens, UniProt P08253); experiment: Inhibition of recombinant MMP2 (unknown origin) using […] as substrate incubated for 5 mins prior to substrate addition measured after 60 mins by UV-Vis spectrophotometry
# 72 kDa type IV collagenase, sequence (P08253 whole entry): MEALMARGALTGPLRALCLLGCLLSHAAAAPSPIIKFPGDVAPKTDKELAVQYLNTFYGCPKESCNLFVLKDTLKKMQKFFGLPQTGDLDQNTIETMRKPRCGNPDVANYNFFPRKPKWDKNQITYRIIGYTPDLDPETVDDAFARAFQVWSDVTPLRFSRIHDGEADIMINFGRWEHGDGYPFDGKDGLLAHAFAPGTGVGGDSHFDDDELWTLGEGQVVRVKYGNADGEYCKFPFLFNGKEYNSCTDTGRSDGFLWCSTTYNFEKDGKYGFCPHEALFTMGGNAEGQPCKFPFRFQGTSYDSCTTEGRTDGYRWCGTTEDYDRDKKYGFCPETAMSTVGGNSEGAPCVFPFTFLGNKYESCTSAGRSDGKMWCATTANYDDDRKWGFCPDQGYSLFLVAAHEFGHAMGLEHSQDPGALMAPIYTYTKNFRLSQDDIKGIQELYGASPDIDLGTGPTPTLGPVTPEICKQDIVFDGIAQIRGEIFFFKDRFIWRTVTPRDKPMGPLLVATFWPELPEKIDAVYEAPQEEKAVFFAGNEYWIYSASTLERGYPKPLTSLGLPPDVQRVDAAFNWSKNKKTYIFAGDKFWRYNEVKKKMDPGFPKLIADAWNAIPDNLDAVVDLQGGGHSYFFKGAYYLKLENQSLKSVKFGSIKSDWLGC
# [8] = test system: HUVEC; experiment: Acute cytotoxicity against HUVEC at 100 ug/ml after 8 hrs by microscopic analysis; format: cell-based; details: human
# Method in brief: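 Acute cytotoxicity judged by microscopic inspection of treated samples during the assay period on Matrigel.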
# [9] = biological target: T2, Aminopeptidase N (Sus scrofa, UniProt P15145); experiment: Inhibition of pig kidney APN using L-Leu-p-nitroanilide as substrate incubated for 5 mins prior to substrate addition measured after 30 mins by UV-Vis spectrophotometry
# T2 sequence (P15145 whole entry): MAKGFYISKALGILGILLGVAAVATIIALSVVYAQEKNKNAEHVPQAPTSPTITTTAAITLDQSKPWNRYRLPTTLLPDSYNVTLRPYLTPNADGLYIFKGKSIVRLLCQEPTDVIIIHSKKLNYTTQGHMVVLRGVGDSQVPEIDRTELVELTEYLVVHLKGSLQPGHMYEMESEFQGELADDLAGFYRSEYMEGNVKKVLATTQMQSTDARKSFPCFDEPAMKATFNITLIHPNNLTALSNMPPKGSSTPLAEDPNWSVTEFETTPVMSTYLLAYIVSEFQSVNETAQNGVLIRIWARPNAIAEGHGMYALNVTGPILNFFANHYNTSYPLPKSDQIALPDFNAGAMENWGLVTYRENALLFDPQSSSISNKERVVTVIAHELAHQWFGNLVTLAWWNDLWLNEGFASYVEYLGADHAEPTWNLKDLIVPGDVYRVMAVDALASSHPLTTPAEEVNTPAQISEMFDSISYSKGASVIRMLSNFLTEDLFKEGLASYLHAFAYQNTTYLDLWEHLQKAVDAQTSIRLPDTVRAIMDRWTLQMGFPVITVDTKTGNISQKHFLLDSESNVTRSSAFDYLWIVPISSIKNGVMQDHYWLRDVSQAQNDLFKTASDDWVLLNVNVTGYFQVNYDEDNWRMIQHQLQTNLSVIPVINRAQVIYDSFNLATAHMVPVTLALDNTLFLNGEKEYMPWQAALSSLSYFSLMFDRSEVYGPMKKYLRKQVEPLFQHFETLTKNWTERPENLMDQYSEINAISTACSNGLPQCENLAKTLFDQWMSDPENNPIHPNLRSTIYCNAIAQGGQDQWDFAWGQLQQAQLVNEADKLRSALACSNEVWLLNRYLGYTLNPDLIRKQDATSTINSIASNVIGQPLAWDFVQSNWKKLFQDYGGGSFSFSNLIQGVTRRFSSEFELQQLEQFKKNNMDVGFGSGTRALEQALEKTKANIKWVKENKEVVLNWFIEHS
# [10] = biological target: T1, Aminopeptidase N; experiment: Ratio of betastatin IC50 to compound IC50 for APN in human ES-2 cells; format: cell-based
SMILES,GI50 [1] [µM],IC50 [2] [µM],Activity [3],Activity [4],Activity [5],Activity [6],IC50 [7] [µM],Activity [8],IC50 [9] [µM],Ratio IC50 [10]
CC(C)C[C@H](NC(=O)NCc1ccccc1)C(=O)NO,> 1000,3,inactive,Dose-dependent effect,Active,Active,> 500,Non-toxic,0.85,10
CC(C)C[C@H](NC(=O)[C@@H](O)[C@H](N)Cc1ccccc1)C(=O)O [UBENIMEX],350,,inactive,Dose-dependent effect,Active,Active,,Non-toxic,,
